Data: ChEMBL document CHEMBL4052815, “Amphiphilic Modulation of Glycosylated Antitumor Ether Lipids Results in a Potent Triamino Scaffold against Epithelial Cancer Cell Lines and BT474 Cancer Stem Cells” (J Med Chem, 2017)
Active and inactive are the calls of the source. The calls are words filed in the database; no cut-off is given here.

Key:
MDA-MB-231 [1] = experiment: Cytotoxicity against human MDA-MB-231 cells assessed as decrease in cell viability after 48 hrs by MTS assay; format: functional; conditions: MDA-MB-231, 48 h
How it was run: (§1)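 Cells grown at 37 °C, 5% CO2, with 10% FBS and penicillin/streptomycin: MDA-MB-231, JIMT1 and DU145 in DMEM, PC3 in F12K, BT474 in Hybricare, MiaPaCa2 in DMEM plus 2.5% horse serum. Cells (7500–9000/well) were plated for 24 h, then exposed to 0–20 µM for 48 h. MTS was added for 1–4 h and OD490 read, blank-subtracted, relative to vehicle. CC50 was read from plots; mean ± SD, six independent determinations.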

MIA PaCa-2 [2] = experiment: Cytotoxicity against human MIAPaCa2 cells assessed as decrease in cell viability after 48 hrs by MTS assay; format: functional; conditions: MIA PaCa-2, 48 h; how it was run: as §1
PC-3 [3] = experiment: Cytotoxicity against human PC3 cells assessed as decrease in cell viability after 48 hrs by MTS assay; format: functional; conditions: PC-3, 48 h; how it was run: as §1
BT-474 [4] = experiment: Induction of disintegration of human BT474 cancer stem cell spheroids at 20 uM after 3 days by microscopic method; format: functional, cell-based
How it was run: (§2)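 BT474 stem-cell spheroids (ALDH1-sorted, formed over 6 days in Mammocult on ultra-low adhesion plates) exposed to 0, 7.5 or 20 µM for 3 days. Integrity was judged by light microscopy at ×10 against untreated spheroid wells.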

DU-145 [5] = experiment: Cytotoxicity against human DU145 cells assessed as decrease in cell viability after 48 hrs by MTS assay; format: functional; conditions: DU-145, 48 h; how it was run: as §1
JIMT-1 [6] = experiment: Cytotoxicity against human JIMT1 cells assessed as decrease in cell viability after 48 hrs by MTS assay; format: functional; conditions: JIMT-1, 48 h; how it was run: as §1
BT-474 [7] = experiment: Induction of disintegration of human BT474 cancer stem cell spheroids at 7.5 uM after 3 days by microscopic method; format: functional, cell-based; how it was run: as §2
BT-474 [8] = experiment: Cytotoxicity against human BT474 cells assessed as decrease in cell viability after 48 hrs by MTS assay; format: functional; conditions: BT-474, 48 h; how it was run: as §1
BT-474 [9] = experiment: Cytotoxicity against human BT474 cancer stem cell spheroids assessed as cell viability at 20 uM after 3 days by MTS assay relative to control; conditions: BT-474, 72 h
BT-474 [10] = experiment: Cytotoxicity against human BT474 cells assessed as cell viability at 4 to 10 uM after 48 hrs by MTS assay relative to control; format: functional; how it was run: as §1
MDA-MB-231 [11] = experiment: Cytotoxicity against human MDA-MB-231 cells assessed as cell viability at 4 to 10 uM after 48 hrs by MTS assay relative to control; format: functional; how it was run: as §1
JIMT-1 [12] = experiment: Cytotoxicity against human JIMT1 cells assessed as cell viability at 4 to 10 uM after 48 hrs by MTS assay relative to control; format: functional; how it was run: as §1
Hs-578T [13] = experiment: Cytotoxicity against human Hs 578T cells assessed as decrease in cell viability after 48 hrs by MTS assay; format: functional
PC-3 [14] = experiment: Cytotoxicity against human PC3 cells assessed as cell viability at 4 to 10 uM after 48 hrs by MTS assay relative to control; format: functional; how it was run: as §1
A2780S [15] = experiment: Cytotoxicity against human A2780S cells assessed as decrease in cell viability after 48 hrs by MTS assay; format: functional
How it was run: (§3)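 Exponentially growing cells (7500–9000/well) were seeded for 24 h, then given compound at 0–20 µM for a further 48 h. MTS reagent (20% v/v) was added for 1–4 h and OD490 read. Blanks were cell-free media wells, and viability was expressed relative to vehicle controls. CC50 was read from viability plots; mean ± SD of six independent determinations.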

BT-474 [16] = experiment: Cytotoxicity against human BT474 cancer stem cell spheroids assessed as cell viability at 10 uM after 3 days by MTS assay relative to control; conditions: BT-474, 72 h
A2780S [17] = experiment: Cytotoxicity against human A2780S cells assessed as cell viability at 4 to 8 uM after 48 hrs by MTS assay relative to control; format: functional; how it was run: as §3
[18] = Cytotoxicity against human U87 cells assessed as cell viability at 4 to 8 uM after 48 hrs by MTS assay relative to control; format: functional, U-87MG ATCC; how it was run: as §3
MIA PaCa-2 [19] = experiment: Cytotoxicity against human MIAPaCa2 cells assessed as cell viability at 4 to 10 uM after 48 hrs by MTS assay relative to control; format: functional; how it was run: as §1
[20] = Cytotoxicity against human U87 cells assessed as decrease in cell viability after 48 hrs by MTS assay; format: functional, U-87MG ATCC; conditions: U-87 MG; how it was run: as §3
MDA-MB-453 [21] = experiment: Cytotoxicity against human MDA-MB-453 cells assessed as decrease in cell viability after 48 hrs by MTS assay; format: functional; conditions: MDA-MB-453, 48 h
BT-549 [22] = experiment: Cytotoxicity against human BT549 cells assessed as decrease in cell viability after 48 hrs by MTS assay; format: functional; conditions: BT-549, 48 h
BT-474 [23] = experiment: Cytotoxicity against human BT474 cancer stem cell spheroids assessed as decrease in cell viability at 2 to 10 uM after 3 days by MTS assay
U-251 [24] = experiment: Cytotoxicity against human U251 cells assessed as cell viability at 4 to 8 uM after 48 hrs by MTS assay relative to control; format: functional; how it was run: as §3
JIMT-1 [25] = experiment: Cytotoxicity against human JIMT1 cells assessed as decrease in cell viability at 2 to 8 uM in presence of pan-caspase inhibitor Q-VD-OPh after 48 hrs by MTS assay; format: functional, cell-based
How it was run: (§4)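 DU145 or JIMT1 cells seeded for 24 h, then given 40 µM pan-caspase inhibitor along with varying compound concentrations. Incubation continued 48 h, then MTS (20% v/v) for 1–4 h, OD490 read. Values are blank-subtracted and relative to vehicle controls; mean ± SD.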

MDA-MB-453 [26] = experiment: Cytotoxicity against human MDA-MB-453 cells assessed as decrease in cell viability at 6 uM after 48 hrs by MTS assay relative to control; format: functional
Hs-578T [27] = experiment: Cytotoxicity against human Hs 578T cells assessed as decrease in cell viability at 6 uM after 48 hrs by MTS assay relative to control; format: functional
U-251 [28] = experiment: Cytotoxicity against human U251 cells assessed as decrease in cell viability after 48 hrs by MTS assay; format: functional; conditions: U-251, 48 h; how it was run: as §3
[29] = Cytotoxicity against human A2780C/P cells assessed as cell viability at 4 to 8 uM after 48 hrs by MTS assay relative to control; format: functional; how it was run: as §3
MDA-MB-231 [30] = experiment: Cytotoxicity against human MDA-MB-231 cells assessed as decrease in cell viability at 6 uM after 48 hrs by MTS assay relative to control; format: functional
MDA-MB-468 [31] = experiment: Cytotoxicity against human MDA-MB-468 cells assessed as decrease in cell viability after 48 hrs by MTS assay; format: functional; conditions: MDA-MB-468, 48 h
[32] = Cytotoxicity against human A2780C/P cells assessed as decrease in cell viability after 48 hrs by MTS assay; format: functional; how it was run: as §3
DU-145 [33] = experiment: Cytotoxicity against human DU145 cells assessed as decrease in cell viability at 2 to 8 uM in presence of pan-caspase inhibitor Q-VD-OPh after 48 hrs by MTS assay; format: functional, cell-based; how it was run: as §4
DU-145 [34] = experiment: Membranolytic activity in human DU145 cells at 6 uM after 4 hrs by ethidium homodimer-1 staining-based fluorescence microscopic method; format: functional, cell-based
How it was run: (§5)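 DU145 and JIMT1 grown in DMEM with 10% FBS and antibiotics, plated 24 h, then given 4–6 µM for 5–6 h (legend: 4 h). Ethidium homodimer-1 was added at 2 µM final, and cells were examined by bright-field and fluorescence microscopy at ×20. Controls: untreated cells, and 0.01% Triton X-100 for 10 min.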

[35] = Ratio of compound concentration showing <20% hemolysis in ovine erythrocytes to CC50 for human BT474 cells
DU-145 [36] = experiment: Induction of morphological changes in human DU145 cells at 6 uM after 4 hrs by bright field microscopic method; format: functional, cell-based; how it was run: as §5
JIMT-1 [37] = experiment: Induction of morphological changes in human JIMT1 cells at 6 uM after 4 hrs by bright field microscopic method; format: functional, cell-based; how it was run: as §5
JIMT-1 [38] = experiment: Membranolytic activity in human JIMT1 cells at 6 uM after 4 hrs by ethidium homodimer-1 staining-based fluorescence microscopic method; format: functional, cell-based; how it was run: as §5
BT-549 [39] = experiment: Cytotoxicity against human BT549 cells assessed as decrease in cell viability at 6 uM after 48 hrs by MTS assay relative to control; format: functional
DU-145 [40] = experiment: Cytotoxicity against human DU145 cells assessed as cell viability at 4 to 10 uM after 48 hrs by MTS assay relative to control; format: functional; how it was run: as §1
MDA-MB-468 [41] = experiment: Cytotoxicity against human MDA-MB-468 cells assessed as decrease in cell viability at 6 uM after 48 hrs by MTS assay relative to control; format: functional

`CCCCCCCCCCCCCCCCOC[C@H](CO[C@@H]1O[C@H](CNCCCN)[C@@H](O)[C@H](O)[C@H]1N)OC` showed a CC50 (MDA-MB-231 [1]) of 13.5 µM, a CC50 (MIA PaCa-2 [2]) of 18.5 µM and a CC50 (PC-3 [3]) of 12.5 µM. The Activity (BT-474 [4]) was “inactive”, the CC50 (DU-145 [5]) was 16.5 µM and the CC50 (JIMT-1 [6]) was 13.5 µM. The Activity (BT-474 [7]) was “Active”, the CC50 (BT-474 [8]) was greater than 20 µM and the viability at 20 µM (BT-474 [9]) was 0%.

`CCCCCCCCCCCCCCCCOC[C@H](CO[C@@H]1O[C@H](CN)[C@@H](O)[C@H](O)[C@H]1NCCCCCCCCCCCCN)OC` gave a CC50 (MDA-MB-231 [1]) of 5.5 µM, a CC50 (MIA PaCa-2 [2]) of 8.5 µM and a CC50 (PC-3 [3]) of 8.5 µM. For the same molecule, the Activity (BT-474 [4]) was “Active”, the CC50 (DU-145 [5]) was 7.5 µM and the CC50 (JIMT-1 [6]) was 8 µM. For the same molecule, the Activity (BT-474 [7]) was “Active”, the CC50 (BT-474 [8]) was 13.5 µM and the viability at 20 µM (BT-474 [9]) was 0%.

`CCCCCCCCCCCCCCCCOC[C@H](CO[C@@H]1O[C@H](CNCCCCCCCCCCCCN)[C@@H](O)[C@H](O)[C@H]1N)OC` showed an Activity (BT-474 [10]) of 0%, an Activity (MDA-MB-231 [11]) of 0% and an Activity (JIMT-1 [12]) of 0%. For the same molecule, the CC50 (Hs-578T [13]) was 1.8 µM, the Activity (PC-3 [14]) was 0% and the CC50 (A2780S [15]) was 2.4 µM. The viability at 10 µM (BT-474 [16]) was 2%, the Activity (A2780S [17]) was 0% and the Activity [18] was 0%. The Activity (MIA PaCa-2 [19]) was 0%, the CC50 [20] was 2.5 µM and the CC50 (MDA-MB-453 [21]) was 4 µM. The CC50 (BT-549 [22]) was 2.5 µM, the CC50 (MDA-MB-231 [1]) was 1.5 µM and the Activity (BT-474 [23]) was “Active”. For the same molecule, the CC50 (MIA PaCa-2 [2]) was 4 µM, the Activity (U-251 [24]) was 0% and the Activity (JIMT-1 [25]) was “Active”. The Activity (MDA-MB-453 [26]) was greater than 95%, the Activity (Hs-578T [27]) was greater than 95% and the CC50 (U-251 [28]) was 2.6 µM. The CC50 (PC-3 [3]) was 2 µM, the Activity [29] was 0% and the Activity (BT-474 [4]) was “Active”. It also gave a CC50 (DU-145 [5]) of 3.8 µM, an Activity (MDA-MB-231 [30]) greater than 95% and a CC50 (JIMT-1 [6]) of 3.4 µM. The CC50 (MDA-MB-468 [31]) was 2 µM, the Activity (BT-474 [7]) was “Active” and the CC50 [32] was 3.8 µM. The Activity (DU-145 [33]) was “Active”, the Activity (DU-145 [34]) was “inactive” and the Ratio [35] was 15. The Activity (DU-145 [36]) was “Active”, the Activity (JIMT-1 [37]) was “Active” and the CC50 (BT-474 [8]) was 1.6 µM. For the same molecule, the viability at 20 µM (BT-474 [9]) was 0%, the Activity (JIMT-1 [38]) was “inactive” and the Activity (BT-549 [39]) was greater than 95%. It also gave an Activity (DU-145 [40]) of 0% and an Activity (MDA-MB-468 [41]) greater than 95%.
